Measurements reported in ChEMBL document CHEMBL4609978, “Synthesis and evaluation of 2'-dihalo ribonucleotide prodrugs with activity against hepatitis C virus” (Bioorg Med Chem, 2020).
In brackets after ≈: the same amount, converted by molar mass.

What was measured:
Hepatitis C virus [1] = experiment: Antiviral activity against HCV genotype 1b Con1 over expressing CES1 infected in human HuH7 replicon cells assessed as inhibition of viral replication after 3 days by luciferase reporter gene assay; format: functional, organism-based, Hepacivirus hominis; details: subtype 1b Con1, Huh-7, 72 h
[2] = Aqueous solubility of compound in pH 7.4 phosphate buffer; format: physicochemical
[3] = Prodrug conversion in human primary hepatocytes assessed as nucleotide triphosphate level at 100 uM incubated for 4 hrs and followed by compound washout for 20 hrs and measured following 24 hrs incubation period by LC-MS/MS analysis; format: ADME, cell-based, Hepatocyte
Outline: (§1)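 Cryopreserved primary human hepatocytes plated ~55,000 viable cells/well on collagen, medium changed after 4–6 h to Williams E maintenance medium with Geltrex 0.35 mg/mL, overnight at 37 °C; prodrug 100 µM for 4 h, then washed; second plate held a further 20 h drug-free; cells washed with ice-cold HBSS, triphosphate measured by LC-MS/MS at 4 or 24 h.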

[4] = Prodrug conversion in Beagle dog liver assessed as nucleotide triphosphate level at 1 mg/kg, po qd for 4 days co-dosed with 5 mg/kg sofosbuvir and measured at 24 hrs post-last dose by LC-MS/MS analysis; format: ADME, organism-based, Canis lupus familiaris; details: in vivo
Outline: (§2)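 Beagle dogs (3 per time point) dosed orally once daily for 4 days with prodrug (1 or 5 mg/kg) in EtOH:PEG-400:Phosal 53 MCT (10:30:60, w/w) together with sofosbuvir 5 mg/kg; liver biopsy 24 h after final dose, flash frozen, triphosphate by LC-MS/MS.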

[5] = Prodrug conversion in Beagle dog liver assessed as increase in nucleotide triphosphate level at 5 mg/kg, po co-dosed with 5 mg/kg sofosbuvir measured after 24 hrs by LC-MS/MS analysis relative to sofosbuvir; format: ADME, organism-based, Canis lupus familiaris; details: in vivo
Outline: (§3)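 Beagle dogs (3 per time point) given single oral prodrug 5 mg/kg in EtOH:PEG-400:Phosal 53 MCT (10:30:60, w/w), cassette-dosed with sofosbuvir 5 mg/kg as internal standard; liver biopsies at 4 or 24 h, flash frozen, triphosphate measured by LC-MS/MS.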

[6] = Stability in dog plasma assessed as parent compound remaining after 4 hrs; format: ADME, cell-free, Canis lupus familiaris; details: read-out: Stability
Outline: (§4)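 Prodrug incubated 4 h at 37 °C in dog or human plasma; result given as percent parent remaining.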

Hepatitis C virus [7] = experiment: Antiviral activity against HCV genotype 1a H77 infected in human HuH7 replicon cells assessed as inhibition of viral replication after 3 days by luciferase reporter gene assay; format: functional, organism-based, Hepacivirus hominis; details: subtype 1a H77, Huh-7, 72 h
Outline: (§5)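 Stable subgenomic replicon cell lines (genotype 1a-H77 or 1b-Con1) carrying a luciferase reporter; compounds added in DMEM with 5% FBS, cells incubated 3 days with or without compound, then lysed and luciferase activity read; EC50 from nonlinear regression fit to 4-parameter logistic equation.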

[8] = Prodrug conversion in human primary hepatocytes assessed as increase in nucleotide triphosphate level at 100 uM incubated for 4 hrs followed by compound wash-out for 20 hrs and measured following 4 hrs incubation period by LC-MS/MS analysis relative to sofosbuvir; format: ADME, cell-based, Hepatocyte
[9] = Prodrug conversion in Beagle dog liver assessed as increase in nucleotide triphosphate level at 5 mg/kg, po co-dosed with 5 mg/kg sofosbuvir measured after 4 hrs by LC-MS/MS analysis relative to sofosbuvir; format: ADME, organism-based, Canis lupus familiaris; details: in vivo; outline: as §3
[10] = Unbound drug level in dog plasma; format: ADME, cell-free, Canis lupus familiaris
[11] = Stability in human plasma assessed as parent compound remaining after 4 hrs; format: ADME, cell-free; details: read-out: Stability; outline: as §4
[12] = Prodrug conversion in Beagle dog liver assessed as nucleotide triphosphate level at 5 mg/kg, po co-dosed with 5 mg/kg sofosbuvir measured after 4 hrs by LC-MS/MS analysis; format: ADME, organism-based, Canis lupus familiaris; details: in vivo; outline: as §3
[13] = Prodrug conversion in Beagle dog liver assessed as nucleotide triphosphate level at 5 mg/kg, po co-dosed with 5 mg/kg sofosbuvir measured after 24 hrs by LC-MS/MS analysis; format: ADME, organism-based, Canis lupus familiaris; details: in vivo; outline: as §3
[14] = Prodrug conversion in Beagle dog liver assessed as nucleotide triphosphate level at 5 mg/kg, po administered as single dose measured after 4 hrs by LC-MS/MS analysis; format: ADME, organism-based, Canis lupus familiaris; details: in vivo
[15] = Distribution coefficient, logD of compound by HT-LCMS analysis; format: physicochemical; details: octanol/water
[16] = Intrinsic clearance in dog hepatocytes; format: ADME, cell-based, Canis lupus familiaris, Hepatocyte; details: read-out: CLH (converted)
[17] = Intrinsic clearance in human hepatocytes; format: ADME, cell-based, Hepatocyte; details: read-out: CLH (converted)
[18] = Prodrug conversion in Beagle dog liver assessed as nucleotide triphosphate level at 5 mg/kg, po administered as single dose measured after 24 hrs by LC-MS/MS analysis; format: ADME, organism-based, Canis lupus familiaris; details: in vivo
[19] = Prodrug conversion in Beagle dog liver assessed as nucleotide triphosphate level at 5 mg/kg, po qd for 4 days and measured at 24 hrs post-last dose by LC-MS/MS analysis; format: ADME, organism-based, Canis lupus familiaris; details: in vivo
[20] = Prodrug conversion in human primary hepatocytes assessed as nucleotide triphosphate level at 100 uM incubated for 4 hrs followed by compound wash-out for 20 hrs and measured following 4 hrs incubation period by LC-MS/MS analysis; format: ADME, cell-based, Hepatocyte; outline: as §1
Hepatitis C virus [21] = experiment: Antiviral activity against HCV genotype 1b Con1 infected in human HuH7 replicon cells assessed as inhibition of viral replication after 3 days by luciferase reporter gene assay; format: functional, organism-based, Hepacivirus hominis; details: subtype 1b Con1, Huh-7, 72 h; outline: as §5
[22] = Unbound drug level in human plasma; format: ADME, cell-free
[23] = Prodrug conversion in Beagle dog liver assessed as nucleotide triphosphate level at 5 mg/kg, po qd for 4 days co-dosed with 5 mg/kg sofosbuvir and measured at 24 hrs post-last dose by LC-MS/MS analysis; format: ADME, organism-based, Canis lupus familiaris; details: in vivo; outline: as §2

Work on `CCOC(=O)C(C)(C)N[P@](=O)(OC[C@H]1O[C@@H](n2ccc(=O)[nH]c2=O)[C@@](F)(Br)[C@@H]1O)Oc1ccccc1` yielded an EC50 (Hepatitis C virus [1]) of 69 nM, a solubility [2] of 519 µM (≈ 308 µg/mL) and a Drug metabolism [3] of 736 µM. It also gave a Drug metabolism [4] of 10.7 µM, a fold change (FC) [5] of 5 to 6 and a remaining at 4 h [6] of 100%. The EC50 (Hepatitis C virus [7]) was 259 nM, the fold change (FC) [8] was 30 to 40 and the fold change (FC) [9] was 5 to 6. For the same compound, the fraction unbound [10] was 0.317, the remaining at 4 h [11] was 98% and the Drug metabolism [12] was 7 µM. It also gave a Drug metabolism [13] of 6.64 µM, a Drug metabolism [14] of 43.3 µM and a logD [15] of 2.86. For the same compound, the CLint scaled [16] was 123 mL/min/kg, the CLint scaled [17] was 132 mL/min/kg and the Drug metabolism [18] was 42.7 µM. For the same compound, the Drug metabolism [19] was 8.18 µM, the Drug metabolism [20] was 3600 µM and the EC50 (Hepatitis C virus [21]) was 434 nM. For the same compound, the fraction unbound [22] was 0.473.
Work on `CCOC(=O)C(C)(C)N[P@](=O)(OC[C@H]1O[C@@H](n2ccc(=O)[nH]c2=O)[C@](Cl)(Br)[C@@H]1O)Oc1ccccc1` yielded an EC50 (Hepatitis C virus [1]) of 154 nM, a solubility [2] greater than 200 µM and a Drug metabolism [23] of 11.1 µM. For the same compound, the Drug metabolism [3] was 203 µM, the remaining at 4 h [6] was 86% and the EC50 (Hepatitis C virus [7]) was 644 nM. It also gave a fold change (FC) [8] of 30 to 40, a fraction unbound [10] of 0.133 and a remaining at 4 h [11] of 100%. For the same compound, the Drug metabolism [12] was 15.03 µM, the Drug metabolism [13] was 5.44 µM and the Drug metabolism [14] was 8.83 µM. For the same compound, the logD [15] was 3.11, the CLint scaled [16] was 200 mL/min/kg and the CLint scaled [17] was 268 mL/min/kg. The Drug metabolism [18] was 2.1 µM, the Drug metabolism [19] was 2.89 µM and the Drug metabolism [20] was 2818 µM. For the same compound, the EC50 (Hepatitis C virus [21]) was 952 nM and the fraction unbound [22] was 0.24.
